ChEMBL document CHEMBL4837232, “Synthesis, in vitro antiprotozoal activity, molecular docking and molecular dynamics studies of some new monocationic guanidinobenzimidazoles” (Eur J Med Chem, 2021)
Converted amounts (≈) assume the structure as drawn.

What was measured:
L6 = assay: Cytotoxicity against rat L6 cells assessed as reduction in cell viability incubated for 70 hrs by resazurin dye based fluorescence assay; details: L6, 70 h
Procedure, shortened: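 Uses cultured L-6 rat skeletal myoblasts with an Alamar Blue viability read-out, run per an earlier protocol. The IC50 is the mean of at least two independent experiments, with individual values within a factor of two.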

Plasmodium falciparum = assay: Antiplasmodial activity against bloodstream form of Plasmodium falciparum NF54 […] assessed as reduction in [3H]-hypoxanthine incorporation pretreated for 48 hrs followed by [3H]-hypoxanthine addition measured after 24 hrs by liquid scintillation counting method; format: functional, organism-based
[1] = system: Trypanosoma brucei rhodesiense; assay: Antitrypanosomal activity against bloodstream form of Trypanosoma brucei rhodesiense STIB900 incubated for 70 hrs by resazurin dye-based fluorometric analysis; format: functional, organism-based; details: STIB900, 70 h
Leishmania donovani = assay: Antileishmanial activity against Leishmania donovani MHOM/ET/67/L82 amastigotes measured after 70 hrs by resazurin dye based fluorometric analysis; format: functional, organism-based; details: MHOM/ET/67/L82, 70 h
Trypanosoma cruzi = assay: Antitrypanosomal activity against Trypanosoma cruzi Tulahuen C4 strain amastigotes infected in rat L6 cells measured after 96 hrs by inverted microscopy analysis; format: functional, organism-based; details: Tulahuen C4, L6, 96 h
[2] = Selectivity index, ratio of IC50 for cytotoxicity against rat L6 cells to IC50 for antitrypanosomal activity against bloodstream form of Trypanosoma brucei rhodesiense STIB900; format: toxicity, cell-based; details: read-out: Ratio IC50
Procedure, shortened: (§1)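 Each index is the L6-cell IC50 divided by the IC50 for the given parasite. Each IC50 is the mean of at least two independent experiments, agreeing within a factor of two.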

[3] = Selectivity index, ratio of IC50 for cytotoxicity against rat L6 cells to IC50 for antiplasmodial activity against bloodstream form of Plasmodium falciparum NF54; format: toxicity, cell-based; details: read-out: Ratio IC50; procedure, shortened: as §1
[4] = Selectivity index, ratio of IC50 for cytotoxicity against rat L6 cells to IC50 for antitrypanosomal activity against Trypanosoma cruzi Tulahuen C4 strain amastigotes infected in rat L6 cell; format: toxicity, cell-based; details: read-out: Ratio IC50; procedure, shortened: as §1
[5] = Selectivity index, ratio of IC50 for cytotoxicity against rat L6 cells to IC50 for antileishmanial activity against Leishmania donovani MHOM/ET/67/L82 amastigotes; format: toxicity, cell-based; details: read-out: Ratio IC50; procedure, shortened: as §1

| Compound | IC50 (Plasmodium falciparum) [µg/mL] | IC50 [1] [µg/mL] | IC50 (Trypanosoma cruzi) [µg/mL] | IC50 (L6) [µg/mL] | IC50 (Leishmania donovani) [µg/mL] | selectivity ratio [2] | selectivity ratio [3] | selectivity ratio [4] | selectivity ratio [5] |
| --- | --- | --- | --- | --- | --- | --- | --- | --- | --- |
| N=C(N)Nc1ccc2[nH]c(-c3cc(-c4ccc(Cl)cc4)on3)nc2c1 | 1.14 (≈ 3.23 µM) | 5.62 (≈ 15.9 µM) | 21.7 (≈ 61.5 µM) | 46.8 (≈ 133 µM) | 7.7 (≈ 21.8 µM) | – | – | – | – |
| N=C(N)Nc1ccc2[nH]c(-c3ccccc3)nc2c1 | 4.07 (≈ 16.2 µM) | 11.6 (≈ 46.2 µM) | 61.2 (≈ 244 µM) | > 100 | > 100 | – | – | – | – |
| Cc1ncsc1-c1nc2cc(NC(=N)N)ccc2[nH]1 | 3.03 (≈ 11.1 µM) | 17.3 (≈ 63.5 µM) | 64 (≈ 235 µM) | 93 (≈ 341 µM) | 46.8 (≈ 172 µM) | – | – | – | – |
| Cc1ccc(-c2nc3cc(NC(=N)N)ccc3[nH]2)c(C)c1 | 6.26 (≈ 22.4 µM) | 40.8 (≈ 146 µM) | > 100 | 97.8 (≈ 350 µM) | > 100 | – | – | – | – |
| N=C(N)Nc1ccc2[nH]c(-c3ccc(-c4ccccc4)s3)nc2c1 | 0.279 (≈ 0.837 µM) | 16 (≈ 48 µM) | 36.5 (≈ 109 µM) | 48.4 (≈ 145 µM) | 44 (≈ 132 µM) | – | – | – | – |
| N=C(N)Nc1ccc2[nH]c(-c3ccc4c(c3)OCCO4)nc2c1 | 0.82 (≈ 2.65 µM) | 10.1 (≈ 32.7 µM) | 75.1 (≈ 243 µM) | 73.5 (≈ 238 µM) | 56.2 (≈ 182 µM) | – | – | – | – |
| N=C(N)Nc1ccc2[nH]c(-c3cccc4ccccc34)nc2c1 | 1.41 (≈ 4.68 µM) | 11.8 (≈ 39.2 µM) | 63.6 (≈ 211 µM) | 48.9 (≈ 162 µM) | > 100 | – | – | – | – |
| N=C(N)Nc1ccc2[nH]c(-c3ccc(F)c(F)c3)nc2c1 | 2.67 (≈ 9.29 µM) | 6.04 (≈ 21 µM) | 67 (≈ 233 µM) | > 100 | > 100 | – | – | – | – |
| N=C(N)Nc1ccc2[nH]c(-c3cccc4cnccc34)nc2c1 | 2.72 (≈ 9 µM) | 3.8 (≈ 12.6 µM) | 8.57 (≈ 28.3 µM) | 44.6 (≈ 148 µM) | 46.3 (≈ 153 µM) | – | – | – | – |
| N=C(N)Nc1ccc2[nH]c(-c3csc4ccccc34)nc2c1 | 0.57 (≈ 1.85 µM) | 12.1 (≈ 39.4 µM) | 53.1 (≈ 173 µM) | 40 (≈ 130 µM) | 58.6 (≈ 191 µM) | – | – | – | – |
| N=C(N)Nc1ccc2[nH]c(-c3ccc(-c4cccs4)s3)nc2c1 | 0.19 (≈ 0.56 µM) | 11.8 (≈ 34.8 µM) | 46.1 (≈ 136 µM) | 49.9 (≈ 147 µM) | 37.7 (≈ 111 µM) | – | – | – | – |

More lines, main results first:

| IC50 (Plasmodium falciparum) [µg/mL] | IC50 [1] [µg/mL] | IC50 (Trypanosoma cruzi) [µg/mL] | Compound | IC50 (L6) [µg/mL] | IC50 (Leishmania donovani) [µg/mL] | selectivity ratio [2] | selectivity ratio [3] | selectivity ratio [4] | selectivity ratio [5] |
| --- | --- | --- | --- | --- | --- | --- | --- | --- | --- |
| 1.87 (≈ 5.45 µM) | 16.1 (≈ 46.9 µM) | 49.5 (≈ 144 µM) | N=C(N)Nc1ccc2[nH]c(-c3ccc(Oc4ccccc4)cc3)nc2c1 | 51.6 (≈ 150 µM) | > 100 | – | – | – | – |
| 0.226 (≈ 0.632 µM) | 13.6 (≈ 38.1 µM) | 38 (≈ 106 µM) | N=C(N)Nc1ccc2[nH]c(-c3ccc(OCc4ccccc4)cc3)nc2c1 | 43.2 (≈ 121 µM) | > 100 | – | – | – | – |
| 0.052 (≈ 0.129 µM) | 12.5 (≈ 31 µM) | 58.6 (≈ 145 µM) | COc1ccc(Oc2ccc(-c3nc4cc(NC(=N)N)ccc4[nH]3)cc2)cc1OC | > 100 | 58 (≈ 144 µM) | > 8 | > 1920 | > 2 | > 2 |
| 0.153 (≈ 0.491 µM) | 23.8 (≈ 76.4 µM) | > 100 | COc1ccc(-c2nc3cc(NC(=N)N)ccc3[nH]2)cc1OC | 78 (≈ 251 µM) | 97.8 (≈ 314 µM) | – | – | – | – |
| 37.2 (≈ 126 µM) | 72.1 (≈ 244 µM) | 59.1 (≈ 200 µM) | N=C(N)Nc1ccc2[nH]c(-c3ccc(C(=O)O)cc3)nc2c1 | > 100 | > 100 | – | – | – | – |
| 0.168 (≈ 0.495 µM) | 6.03 (≈ 17.8 µM) | 34.3 (≈ 101 µM) | N=C(N)Nc1ccc2[nH]c(-c3ccc4c(c3)Cc3ccccc3-4)nc2c1 | 43.6 (≈ 128 µM) | 40.3 (≈ 119 µM) | – | – | – | – |
| 0.018 (≈ 0.055 µM) | 21.5 (≈ 65.7 µM) | 54.3 (≈ 166 µM) | N=C(N)Nc1ccc2[nH]c(-c3ccc(-c4ccccc4)cc3)nc2c1 | 46.2 (≈ 141 µM) | 52.5 (≈ 161 µM) | 2 | 2360 | 0.8 | 0.8 |
| 1.89 (≈ 6.61 µM) | 29.5 (≈ 103 µM) | 90.5 (≈ 317 µM) | N=C(N)Nc1ccc2[nH]c(-c3ccc(Cl)cc3)nc2c1 | 71.1 (≈ 249 µM) | 64.5 (≈ 226 µM) | – | – | – | – |
| 1.17 (≈ 4.23 µM) | 18.2 (≈ 65.9 µM) | 89.5 (≈ 324 µM) | N#Cc1ccc(-c2nc3cc(NC(=N)N)ccc3[nH]2)cc1 | > 100 | > 100 | – | – | – | – |
